Measurements from PubChem BioAssay AID623916 (The Scripps Research Institute Molecular Screening Center, 2012).
Activity calls are given as the source filed them.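 How the source made its calls: active means recipient E. coli survival below 80% of the solvent-only control; inactive means survival at 80% of control or higher.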

What follows are compounds tested on E. coli V66 viability, colony formation, 1.5 h (assay: E. coli V66 viability reduction, late-stage follow-up, cytotoxicity control for AddAB inhibitor project, colony formation, single concentration, Hfr recombination (AID 623916)). Details: at 100 µM.
Method in brief: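 System: E. coli strain V66 recipients | Reagent: Hfr donor strain V1306 (HfrH), donor to recipient 1:10 | Compound: Single nominal 100 µM compound, present during pre-growth and mating | Times: 1.5 h total compound exposure | Technique: Colony counts of V66 on non-selective agar plates, CFU/mL | Benchmarks: DMSO vehicle control as viability reference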

SMILES | outcome
N#Cc1c(NC(=O)c2cnccn2)sc2c1CCCC2 | inactive
CCn1cc(C(=O)O)c(=O)c2cc(F)c(N3CCN(C(=S)Nc4cccc(C(F)(F)F)c4)CC3)cc21 | active
CC1CCc2c(sc(NC(=O)c3ccc([N+](=O)[O-])o3)c2C#N)C1 (centres undefined) | inactive
N#Cc1c(NC(=O)c2ccc(-c3ccccc3[N+](=O)[O-])o2)sc2c1CCCC2 | inactive
CCn1cc(C(=O)O)c(=O)c2cnc(N3CCN(C(=S)Nc4ccccc4C(F)(F)F)CC3)nc21 | inactive
CCn1cc(C(=O)O)c(=O)c2cnc(N3CCN(C(=S)Nc4ccccc4C)CC3)nc21 | inactive
O=C(OCC(=O)c1cccs1)c1ccc([N+](=O)[O-])o1 | inactive
CCn1cc(C(=O)O)c(=O)c2cnc(N3CCN(C(=S)Nc4ccc(F)cc4)CC3)nc21 | inactive
CCn1cc(C(=O)O)c(=O)c2cnc(N3CCN(C(=S)NC(=O)c4cccnc4)CC3)nc21 | inactive
CCn1cc(C(=O)O)c(=O)c2cnc(N3CCN(C(=O)Nc4ccccc4)CC3)nc21 | inactive
Nc1c(NC(=O)c2ccc([N+](=O)[O-])o2)sc2c1CCCC2 | inactive
CCn1cc(C(=O)O)c(=O)c2cnc(N3CCN(C(=S)NC(=O)c4ccccc4Cl)CC3)nc21 | inactive
CCn1cc(C(=O)O)c(=O)c2cnc(N3CCN(C(=S)NCc4ccccc4)CC3)nc21 | inactive
NC(=O)c1ccsc1NC(=O)COC(=O)c1ccc([N+](=O)[O-])o1 | inactive
CCn1cc(C(=O)O)c(=O)c2cnc(N3CCN(C(=S)Nc4cccc(C(F)(F)F)c4)CC3)nc21 | inactive
N#Cc1c(NC(=O)c2ccco2)sc2c1CCC2 | inactive
Cc1sc(NC(=O)c2ccc(Br)o2)c(C#N)c1C | inactive
CCn1cc(C(=O)O)c(=O)c2cnc(N3CCN(C(=S)Nc4ccccc4Cl)CC3)nc21 | inactive
CCn1cc(C(=O)O)c(=O)c2cnc(N3CCN(C(=S)NC)CC3)nc21 | inactive
Cc1ccc(C(=O)Nc2sc3c(c2C#N)CCC3)o1 | inactive
CC1(C)Cc2c(sc(NC(=O)c3ccco3)c2C#N)CO1 | inactive
CCn1cc(C(=O)O)c(=O)c2cnc(N3CCN(C(=S)NC4CC5CCC4C5)CC3)nc21 (centres undefined) | inactive
O=C(Nc1ncccn1)c1ccc([N+](=O)[O-])o1 | inactive
CC1CCc2c(sc(NC(=O)c3ccc([N+](=O)[O-])o3)c2N)C1 (centres undefined) | inactive
CCn1cc(C(=O)O)c(=O)c2cnc(N3CCN(C(=S)Nc4ccccc4)CC3)nc21 | inactive

SMILES | outcome
N#Cc1c(NC(=O)c2ccc([N+](=O)[O-])o2)sc2c1CCC2 | inactive
Cc1ccc2nc(/C(C#N)=C\c3ccc([N+](=O)[O-])o3)[nH]c2c1 | inactive
N#Cc1c(NC(=O)c2ccccc2C(=O)O)sc2c1CCCC2 | inactive
CC(=O)Nc1ccc2nc(NC(=O)c3ccc([N+](=O)[O-])o3)sc2c1 | inactive
O=C(Nc1cccc(NC(=O)c2ccccc2Cl)c1)c1ccc([N+](=O)[O-])o1 | inactive
CCn1cc(C(=O)O)c(=O)c2cnc(N3CCN(C(=S)Nc4ccccc4F)CC3)nc21 | inactive
CCn1cc(C(=O)O)c(=O)c2cnc(N3CCN(C(=S)NC(=O)c4ccco4)CC3)nc21 | inactive
Cc1ccc(C(=O)Nc2sc3c(c2C#N)CCCCC3)o1 | inactive
N#Cc1c(NC(=O)c2ccccc2)sc2c1CCC2 | inactive
CCn1cc(C(=O)O)c(=O)c2cnc(N3CCN(C(=S)Nc4ccc5c(c4)OCO5)CC3)nc21 | inactive
O=C(Nc1ccc(N2CCOCC2)cc1)c1ccc([N+](=O)[O-])o1 | inactive
CCn1cc(C(=O)O)c(=O)c2cnc(N3CCNCC3)nc21 | inactive
CCn1cc(C(=O)O)c(=O)c2cnc(N3CCN(C(=S)Nc4ccc5c(c4)OCCO5)CC3)nc21 | inactive
N#Cc1c(NC(=O)c2cccc(F)c2)sc2c1CCCC2 | inactive
CCn1cc(C(=O)O)c(=O)c2cnc(N3CCN(C(=S)Nc4ccccc4OC)CC3)nc21 | inactive
O=C(NCc1cccnc1)c1ccc([N+](=O)[O-])o1 | inactive
N#Cc1c(NC(=O)c2ccc([N+](=O)[O-])o2)sc2c1CCCC2 | inactive
CCn1cc(C(=O)O)c(=O)c2cnc(N3CCN(C(=S)NC(=O)c4cccc(C)c4)CC3)nc21 | inactive
C=CCNC(=S)N1CCN(c2ncc3c(=O)c(C(=O)O)cn(CC)c3n2)CC1 | inactive
CCn1cc(C(=O)O)c(=O)c2cnc(N3CCN(C(=S)Nc4ccc(Cl)cc4)CC3)nc21 | inactive
CCn1cc(C(=O)O)c(=O)c2cnc(N3CCN(C(=S)NC(C)c4ccccc4)CC3)nc21 (centres undefined) | inactive
N#Cc1c(NC(=O)C2CC=CCC2C(=O)O)sc2c1CCC2 (centres undefined) | inactive
C=CCn1c(Sc2ncc([N+](=O)[O-])s2)n[nH]c1=O | inactive
Cc1cccnc1NC(=O)c1ccc([N+](=O)[O-])o1 | inactive
